From ChEMBL document CHEMBL3576783, “Synthesis and evaluation of 1,2,4-triazolo[1,5-a]pyrimidines as antibacterial agents against Enterococcus faecium” (J Med Chem, 2015)
≈ marks a conversion by molar mass, not a printed value. Calls of active or inactive are those of the source. The calls are words filed in the database; no cut-off is given here.

What was measured:
Enterococcus faecium [1] = assay: Antibacterial activity against Enterococcus faecium C68 assessed as bacterial growth inhibition after 16-20 hrs by broth microdilution method; format: functional
Method in brief: (§1)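 CLSI broth microdilution in cation-adjusted Mueller Hinton II broth, triplicate. Cultures grown to OD600 about 0.60-0.80, diluted 100-fold; final inoculum 5×10^5 CFU/mL. Compounds from 5 mg/mL DMSO stock diluted in medium, final 2% (v/v) DMSO plus 0.25% (v/v) glacial acetic acid. Incubated 35 °C, 16-20 h, then MIC read.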

Liver = assay: Half life in human liver S9 at 10 uM after 60 mins by UPLC analysis; format: ADME, subcellular, Liver S9 fraction; conditions: s9, 1 h
Method in brief: (§2)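 Pooled human liver S9 (1 mg/mL) with 1 mM NADPH and 10 μM compound in sodium phosphate buffer (0.20 M phosphate, 0.15 M NaCl, pH 7.4), 37 °C for 60 min. Six time points quenched in acetonitrile with internal standard, analysed by UPLC-MRM. Half-life taken from first-order rate constant; CLint scaled with 45 mg protein/g liver and 20 g liver/kg. Run in duplicate.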

Enterococcus faecium [2] = assay: Antibacterial activity against Enterococcus faecium C38 assessed as bacterial growth inhibition after 16-20 hrs by broth microdilution method; format: functional; method in brief: as §1
[3] = Induction of hemolysis in RBC (unknown origin) at 64 ug/ml; conditions: erythrocytes
Staphylococcus aureus [4] = assay: Inhibition of Staphylococcus aureus PBP2a up to 100 ug/ml by BIOCILLIN FL based fluorescence analysis
Method in brief: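 Recombinant purified PBP2a (final 2 μM) preincubated with inhibitor in 25 mM Hepes, 1 M NaCl, pH 7.0, 37 °C, 10 min. BOCILLIN FL (final 20 μM) then added for 10 min at 37 °C. Samples boiled in SDS buffer and run on 12% SDS-PAGE. Fluorescent bands scanned and quantified against a no-inhibitor control.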

[5] = Apparent intrinsic clearance in human liver S9 at 10 uM after 60 mins by UPLC analysis; format: ADME, subcellular, Liver S9 fraction; conditions: read-out: CLH(app); method in brief: as §2
Enterococcus faecium [6] = assay: microbe, parasite or virus in culture; conditions: NCTC 7171
Enterococcus faecium [7] = assay: Antibacterial activity against vancomycin and teicoplanin-resistant Enterococcus faecium ATCC 700221 isolated from human faeces assessed as bacterial growth inhibition after 16-20 hrs by broth microdilution method; format: functional; conditions: ATCC 700221, Feces
Method in brief: as §1, with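 “Broth” for “CLSI broth”, “broth, run to CLSI method,” for “broth,”, “Cells” for “Cultures”, “~0.60-0.80,” for “about 0.60-0.80,”, “stocks” for “stock”, “°C for” for “°C,”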

BL21-DE3 = assay: Inhibition of Enterococcus faecium D63r PBP5fm expressed in Escherichia coli BL21 (DE3) cells up to 100 ug/ml after 10 to 20 mins by BIOCILLIN FL-based fluorescence assay
Method in brief: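 Recombinant PBP5fm lacking the signal peptide, expressed in E. coli BL21(DE3) and purified by anion-exchange then chelating chromatography. Enzyme (40 μM) preincubated with inhibitor in 25 mM Hepes, 1 M NaCl, pH 7.0 at 37 °C for 20 min. BOCILLIN FL (30 μM) then added for a further 20 min. Bands resolved on 12% SDS-PAGE and fluorescence quantified against a no-inhibitor control.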

Enterococcus faecium [8] = assay: Antibacterial activity against vancomycin-susceptible Enterococcus faecium 119-39A assessed as bacterial growth inhibition after 16-20 hrs by broth microdilution method; format: functional; method in brief: as §1
Enterococcus faecium [9] = assay: Antibacterial activity against Enterococcus faecium C9 assessed as bacterial growth inhibition after 16-20 hrs by broth microdilution method; format: functional; method in brief: as §1
Plasma = assay: Plasma protein binding in human at 10 uM by rapid equilibrium dialysis method; format: ADME, cell-free
Method in brief: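 Human plasma centrifuged to clear particulates, spiked with compound to final 10 μM in 0.1% DMSO. Dialysed against 0.1 M sodium phosphate buffer, pH 7.4, at 37 °C overnight with shaking in a rapid equilibrium dialysis device. Buffer and plasma sides extracted with acetonitrile containing internal standard and analysed by UPLC-MRM. Binding calculated as (Cp−Cf)/Cp×100.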

Enterococcus faecium [10] = assay: Inhibition of DNA replication in Enterococcus faecium NCTC 7171 assessed as decrease in [methyl-3H]-thymidine incorporation into DNA at 8 ug/ml after 120 mins by liquid scintillation counting analysis; format: functional, organism-based
Method in brief: (§3)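 E. faecium NCTC 7171 grown in brain-heart infusion at 37 °C to early-log phase. Tritiated precursor (1 uCi/mL) added and incubated 5 min; compound then added at 8 μg/mL with DMSO negative control, followed by 2 h growth. Samples taken every 20 min, precipitated in 20% ice-cold TCA, filtered, washed with TCA and ethanol, and scintillation-counted in duplicate. Value reported at 120 min.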

Enterococcus faecium [11] = assay: Inhibition of peptidoglycan synthesis in Enterococcus faecium NCTC 7171 assessed as decrease in D-[2,3-3H]-alanine incorporation at 8 ug/ml after 120 mins by liquid scintillation counting analysis; format: functional, organism-based; method in brief: as §3
Enterococcus faecium [12] = assay: Antibacterial activity against copper, erythromycin, teracycline-resistant and vancomycin and teicoplanin-sensitive Enterococcus faecium ATCC BAA2127 assessed as bacterial growth inhibition after 16-20 hrs by broth microdilution method; format: functional; method in brief: as §1
Escherichia coli = assay: Effect on beta-galactosidase reporter gene translation in Escherichia coli S30 extract by transcription/translation assay; format: functional
Enterococcus faecium [13] = assay: Inhibition of transcription in Enterococcus faecium NCTC 7171 assessed as decrease in [5,6-3H]-uridine incorporation into RNA at 8 ug/ml after 120 mins by liquid scintillation counting analysis; format: functional, organism-based; method in brief: as §3
Enterococcus faecium [14] = assay: Inhibition of translation in Enterococcus faecium NCTC 7171 assessed as decrease in L-[4,5-3H]-leucine incorporation into protein at 8 ug/ml after 120 mins by liquid scintillation counting analysis; format: functional, organism-based; method in brief: as §3
Pseudomonas aeruginosa = assay: Antibacterial activity against Pseudomonas aeruginosa ATCC 27853 assessed as bacterial growth inhibition after 16-20 hrs by broth microdilution method; format: functional, organism-based
Method in brief: (§4)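 CLSI broth microdilution in cation-adjusted Mueller Hinton II broth, run in triplicate. Cultures grown to OD600 about 0.60-0.80, diluted 100-fold, final inoculum 5×10^5 CFU/mL. Compounds diluted from 5 mg/mL DMSO stocks; final 2% (v/v) DMSO plus 0.25% (v/v) glacial acetic acid. Plates incubated at 35 °C for 16-20 h before reading the MIC.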

Acinetobacter baumannii = assay: Antibacterial activity against Acinetobacter baumannii ATCC 17961 assessed as bacterial growth inhibition after 16-20 hrs by broth microdilution method; format: functional, organism-based; method in brief: as §4
Enterobacter sp. = assay: Antibacterial activity against Enterobacter sp. assessed as bacterial growth inhibition after 16-20 hrs by broth microdilution method; format: functional, organism-based; method in brief: as §4
Staphylococcus aureus [15] = assay: Antibacterial activity against Staphylococcus aureus ATCC 29213 assessed as bacterial growth inhibition after 16-20 hrs by broth microdilution method; format: functional, organism-based; method in brief: as §4
Klebsiella pneumoniae = assay: Antibacterial activity against Klebsiella pneumoniae ATCC 700603 assessed as bacterial growth inhibition after 16-20 hrs by broth microdilution method; format: functional, organism-based; method in brief: as §4

| Compound | MIC (Enterococcus faecium [1]) | t1/2 (Liver) | MIC (Enterococcus faecium [2]) | Activity [3] | inhibition (Staphylococcus aureus [4]) | CLint scaled at 10 µM [5] | MBC (Enterococcus faecium [6]) | MIC (Enterococcus faecium [7]) | inhibition (BL21-DE3) | MIC (Enterococcus faecium [8]) | MIC (Enterococcus faecium [9]) | PPB (Plasma) | MIC (Enterococcus faecium [6]) | MIC (Enterococcus faecium [12]) | further results |
| --- | --- | --- | --- | --- | --- | --- | --- | --- | --- | --- | --- | --- | --- | --- | --- |
| CC1=C(C(N)=O)C(c2ccc(N(C)C)cc2)n2nc(SCc3ccc(C#N)cc3)nc2N1 (stereo not given) | 4 µg/mL (≈ 8.98 µM) | > 60 min | 16 µg/mL (≈ 35.9 µM) | 1% | inactive | < 10.4 mL/min/kg | 16 µg/mL (≈ 35.9 µM) | 8 µg/mL (≈ 18 µM) | inactive | 8 µg/mL (≈ 18 µM) | 4 µg/mL (≈ 8.98 µM) | 96.8% | – | – | – |
| CC1=C(C(N)=O)C(c2ccc(N(C)C)cc2)n2nc(SCc3ccccc3)nc2N1 (stereo not given) | – | > 60 min | 16 µg/mL (≈ 38 µM) | 2% | – | < 10.4 mL/min/kg | 32 µg/mL (≈ 76.1 µM) | 4 µg/mL (≈ 9.51 µM) | – | 4 µg/mL (≈ 9.51 µM) | – | 97.6% | 4 µg/mL (≈ 9.51 µM) | 4 µg/mL (≈ 9.51 µM) | inhibition (Enterococcus faecium [10]): inactive; inhibition (Enterococcus faecium [11]): Active; Activity (Escherichia coli): inactive; inhibition (Enterococcus faecium [13]): inactive; inhibition (Enterococcus faecium [14]): inactive |
| CC1=C(C(N)=O)C(c2ccc(C(C)C)cc2)n2nc(SCc3ccccc3)nc2N1 (stereo not given) | 16 µg/mL (≈ 38.1 µM) | 56 min | 16 µg/mL (≈ 38.1 µM) | 22% | inactive | 11.1 mL/min/kg | 32 µg/mL (≈ 76.3 µM) | – | inactive | 4 µg/mL (≈ 9.53 µM) | 16 µg/mL (≈ 38.1 µM) | 98.7% | 8 µg/mL (≈ 19.1 µM) | 4 µg/mL (≈ 9.53 µM) | inhibition (Pseudomonas aeruginosa): inactive; inhibition (Acinetobacter baumannii): inactive; inhibition (Enterobacter sp.): inactive; inhibition (Staphylococcus aureus [15]): inactive; inhibition (Klebsiella pneumoniae): inactive |
| CN[C@H](CC(C)C)C(=O)N[C@H]1C(=O)N[C@@H](CC(N)=O)C(=O)N[C@H]2C(=O)N[C@H]3C(=O)N[C@H](C(=O)N[C@H](C(=O)O)c4cc(O)cc(O)c4-c4cc3ccc4O)[C@H](O)c3ccc(c(Cl)c3)Oc3cc2cc(c3O[C@@H]2O[C@H](CO)[C@@H](O)[C@H](O)[C@H]2O[C@H]2C[C@](C)(N)[C@H](O)[C@H](C)O2)Oc2ccc(cc2Cl)[C@H]1O [VANCOMYCIN] | 64 µg/mL (≈ 44.2 µM) | – | 64 µg/mL (≈ 44.2 µM) | – | – | – | – | 16 µg/mL (≈ 11 µM) | – | – | – | – | – | – | – |
| CC1=C(C(N)=O)C(c2ccc(OC(C)C)cc2)n2nc(SCc3ccccc3)nc2N1 (stereo not given) | – | 57 min | 32 µg/mL (≈ 73.5 µM) | < 1% | – | 10.9 mL/min/kg | – | 8 µg/mL (≈ 18.4 µM) | – | – | – | – | 4 µg/mL (≈ 9.18 µM) | 16 µg/mL (≈ 36.7 µM) | – |
